Active and inactive are the calls of the source.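 Rule for the calls: active = inhibition of 30% or more at any tested concentration; inactive = the rest.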
Molecular target: M17 leucyl aminopeptidase (Plasmodium falciparum 3D7)
Assay: PfM17LAP leucine aminopeptidase inhibitors, dose response, counter-screen for PfM1AAP inhibitor project, biochemical, QFRET, set 2 (AID 602209)
Settings: recombinant PfM17LAP, H-Leu-NHMec fluorogenic cleavage
Procedure, shortened: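 Test system: Recombinant Plasmodium falciparum M17 leucine aminopeptidase enzyme | Amount: Recombinant PfM17LAP enzyme at 5 µg/mL final | Read-out: % inhibition and IC50 via 4-parameter fit | Compound: 100–0.2 µM, 2-fold dilutions | Repeats: Triplicate | Detection: Fluorescence of released NHMec leaving group | Timing: Reaction 90 min, room temperature | Buffer or medium: Tris-HCl pH 7.5 plus CoCl2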

Row | Structure (SMILES) | IC50 [µM] | inhibition (at 100 µM (top of the series)) | other results
1 | O=C(NCc1ccc2c(c1)OCO2)C1CCN(S(=O)(=O)c2ccc(Br)s2)CC1 | 3.57 | – | –
2 | O=C(NCc1ccccc1)C1CCN(S(=O)(=O)c2ccc(Br)s2)CC1 | 3.52 | – | –
3 | O=C(NCc1ccc(F)cc1)C1CCN(S(=O)(=O)c2ccc(Br)s2)CC1 | 8.81 | – | –
4 | CC[C@H](C)[C@H](NC(=O)c1ccc(C(C)(C)C)cc1)C(=O)NCc1ccc2c(c1)OCO2 | – | – | inhibition (at 1.56 µM (top of the series)): inactive

Now from value to molecule, other results behind:

Row | IC50 [µM] | inhibition (at 100 µM (top of the series)) | Structure (SMILES) | other results
5 | – | inactive | CC[C@H](C)[C@H](NS(=O)(=O)c1ccc(Br)s1)C(=O)NCc1ccc(Cl)cc1 | –
6 | 38.9 | – | O=C(NCc1ccc(Cl)cc1)C1CCN(S(=O)(=O)c2ccc(Br)s2)CC1 | –
7 | – | inactive | CC[C@H](C)[C@H](NC(=O)c1ccc(C(C)(C)C)cc1)C(=O)NCc1ccc(Cl)cc1 | –
8 | – | inactive | CC[C@H](C)[C@H](NS(=O)(=O)c1ccc(Br)s1)C(=O)NCc1ccc2c(c1)OCO2 | –

From PubChem BioAssay AID602209 (Southern Research Specialized Biocontainment Screening …, 2012)
